Laboratory results from ChEMBL document CHEMBL1150144, “Total synthesis and biological evaluation of (5Z,9Z)-5,9-hexadecadienoic acid, an inhibitor of human topoisomerase I” (J Nat Prod, 2002).
pIC50: −log10 of the molar value. ≈ marks a conversion by molar mass, not a printed value. Blank lines part the entries; values can stand above or below the compound they belong to. Calls of active or inactive are those of the source. The calls are words filed in the database; no cut-off is given here.

Experiments:
DNA topoisomerase 1 [1] = biological target: T1, DNA topoisomerase 1 (Homo sapiens, UniProt P11387); assay: Inhibition of human DNA topoisomerase 1
T1 sequence (P11387 whole entry): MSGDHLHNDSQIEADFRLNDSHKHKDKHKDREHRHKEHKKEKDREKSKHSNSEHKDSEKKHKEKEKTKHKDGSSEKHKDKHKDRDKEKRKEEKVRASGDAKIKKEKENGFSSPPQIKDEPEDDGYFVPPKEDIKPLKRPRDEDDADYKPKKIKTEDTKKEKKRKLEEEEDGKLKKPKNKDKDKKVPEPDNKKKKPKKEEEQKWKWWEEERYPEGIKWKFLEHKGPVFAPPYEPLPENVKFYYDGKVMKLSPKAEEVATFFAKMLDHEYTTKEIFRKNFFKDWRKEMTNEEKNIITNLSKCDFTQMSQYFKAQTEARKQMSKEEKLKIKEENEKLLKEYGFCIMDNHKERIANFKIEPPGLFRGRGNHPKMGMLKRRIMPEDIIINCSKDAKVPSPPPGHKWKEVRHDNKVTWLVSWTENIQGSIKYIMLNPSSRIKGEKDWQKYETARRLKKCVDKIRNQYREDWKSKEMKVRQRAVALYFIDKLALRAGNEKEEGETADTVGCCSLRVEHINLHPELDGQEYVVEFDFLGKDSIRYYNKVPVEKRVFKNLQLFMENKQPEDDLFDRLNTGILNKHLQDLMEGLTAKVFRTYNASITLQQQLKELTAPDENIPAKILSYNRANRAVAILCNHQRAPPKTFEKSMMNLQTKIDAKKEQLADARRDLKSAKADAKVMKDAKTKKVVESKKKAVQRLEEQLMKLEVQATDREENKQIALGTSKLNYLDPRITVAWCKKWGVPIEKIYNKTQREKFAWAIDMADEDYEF

DNA topoisomerase 1 [2] = biological target: T1, DNA topoisomerase 1; assay: Inhibition of DNA topoisomerase 1
[3] = biological target: T2, DNA topoisomerase 1 (Homo sapiens) (UniProt P11387); assay: Inhibition of human DNA topoisomerase 1 assessed as inhibition of uncoiling of supercoiled Tetrahymena pHOT1 DNA at > 1000 uM after 30 mins by agarose gel electrophoresis
T2 sequence (whole entry): T1 sequence (P11387 whole entry)
How it was run: (§1)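 Human placental topoisomerase I (1 unit relaxes 0.5 µg DNA in 15 min at 37 °C) was used with 0.25 µg supercoiled pHOT1 plasmid. Fatty acids in DMSO were tested at final 1000, 800, 500, 100 and 10 µM for 30 min at 37 °C. Reactions were stopped with SDS, then proteinase K (final 0.05 mg/mL, 30 min, 37 °C). Products were run on 1% agarose, stained with ethidium bromide, and bands imaged and quantitated.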

Staphylococcus aureus = assay: Antimicrobial activity against Staphylococcus aureus ATCC 25923 after overnight incubation; format: functional
How it was run: (§2)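 MIC read after overnight incubation of fatty acid with each organism at 37 °C. Endpoint was the highest dilution preventing growth, compared with an uninoculated chemical-control well. Data come from at least three separate experiments in duplicate.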

Enterococcus faecalis = assay: Antimicrobial activity against Streptococcus faecalis ATCC 29212 after overnight incubation; format: functional; how it was run: as §2
Pseudomonas aeruginosa = assay: Antimicrobial activity against Pseudomonas aeruginosa ATCC 27853 after overnight incubation; format: functional; how it was run: as §2
Escherichia coli = assay: Antimicrobial activity against Escherichia coli ATCC 25922 after overnight incubation; format: functional; how it was run: as §2
[4] = biological target: T2, DNA topoisomerase 1 (Homo sapiens); assay: Inhibition of human DNA topoisomerase 1 assessed as inhibition of uncoiling of supercoiled Tetrahymena pHOT1 DNA at […] after 30 mins by agarose gel electrophoresis
[5] = biological target: T2, DNA topoisomerase 1 (Homo sapiens); assay: Inhibition of human DNA topoisomerase 1 assessed as inhibition of uncoiling of supercoiled Tetrahymena pHOT1 DNA at 800 uM after 30 mins by agarose gel electrophoresis; how it was run: as §1

Structure (SMILES): CCCCCCC#CCCC#CCCCC(=O)O
inhibition [3]: inactive

Structure (SMILES): CCCCCCCC/C=C\CCCCCCCC(=O)O [OLEIC ACID]
pIC50 (DNA topoisomerase 1 [2]): 4.51

Structure (SMILES): CCCCCC/C=C\CC/C=C\CCCC(=O)O
MIC (Staphylococcus aureus): 80 µM (≈ 20.2 µg/mL)
MIC (Enterococcus faecalis): 200 µM (≈ 50.5 µg/mL)
Activity (Pseudomonas aeruginosa): inactive
Activity (Escherichia coli): inactive
inhibition [5]: Active

Other lines, results leading:

pIC50 (DNA topoisomerase 1 [1]): 6.05
Structure (SMILES): CCCCCCCCCCCCCCCCC/C=C\CC/C=C\CCCC(=O)O

pIC50 (DNA topoisomerase 1 [2]): < 3.00
Structure (SMILES): CCCCCCCC/C=C/CCCCCCCC(=O)O [ELAIDIC ACID]

MIC (Staphylococcus aureus): > 400 µM
MIC (Enterococcus faecalis): > 400 µM
MIC (Pseudomonas aeruginosa): > 400 µM
MIC (Escherichia coli): > 400 µM
inhibition [4]: inactive
Structure (SMILES): CCCCCCCCCCCCCCCC(=O)O [PALMITIC ACID]

MIC (Staphylococcus aureus): 240 µM (≈ 60.6 µg/mL)
MIC (Enterococcus faecalis): 160 µM (≈ 40.4 µg/mL)
Structure (SMILES): CC(C)CCC/C=C\CC/C=C\CCCC(=O)O
